These results are taken from ChEMBL document CHEMBL1153423, “Identification and characterization of small molecule inhibitors of a class I histone deacetylase from Plasmodium falciparum” (J Med Chem, 2009).

One data set has as its target T1, Histone deacetylase (Plasmodium falciparum, UniProt Q9XYC7).
T1 sequence (Q9XYC7 whole entry): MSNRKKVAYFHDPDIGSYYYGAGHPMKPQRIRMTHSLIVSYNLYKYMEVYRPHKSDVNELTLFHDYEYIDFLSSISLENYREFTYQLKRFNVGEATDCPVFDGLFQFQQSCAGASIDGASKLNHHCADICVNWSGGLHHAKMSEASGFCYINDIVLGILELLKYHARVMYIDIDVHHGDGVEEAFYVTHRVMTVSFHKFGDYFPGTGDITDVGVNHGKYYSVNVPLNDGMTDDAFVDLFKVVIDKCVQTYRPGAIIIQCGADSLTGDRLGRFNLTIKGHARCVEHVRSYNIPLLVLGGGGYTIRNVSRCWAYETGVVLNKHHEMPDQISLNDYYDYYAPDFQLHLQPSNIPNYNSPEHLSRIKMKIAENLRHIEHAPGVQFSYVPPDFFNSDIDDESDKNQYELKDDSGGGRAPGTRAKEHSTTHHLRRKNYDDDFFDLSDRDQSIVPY
In words: Inhibition of Plasmodium falciparum HDAC1 expressed in Drosophila melanogaster S2 cells. Format: cell-based. In a few lines: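 Recombinant pfHDAC-1 cDNA carrying a C-terminal HPC4 epitope tag was expressed in Drosophila S2 cells. A stable pool was selected with blasticidin after co-transfection, and the enzyme was purified via the HPC4 tag. Substrate characterisation used the fluorogenic peptide Ac-Leu-Gly-Lys(Ac)-AMC, with a Michaelis–Menten fit.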

In a further data set the test system is MM1.S. The data set is described as follows: Inhibition of histone acetylation in human MM1S cells at 0.2 uM relative to untreated control. It is filed as functional.
For the next data set, the system named is Plasmodium falciparum. The data set is described as follows: Antimalarial activity against Plasmodium falciparum 3D7 by [3H]hypoxanthine uptake. Format: functional, organism-based.
A short description of data set [1]: Growth inhibition of human MM1S cells. Format: cell-based. The following applies: mm1.s.
Substrate in data set [2]: CC(=O)NCCCC[C@H](NC(=O)CNC(=O)[C@H](CC(C)C)NC(C)=O)C(=O)Nc1ccc2c(C)cc(=O)oc2c1
In words: (§1) Activity of Plasmodium falciparum HDAC1 expressed in Drosophila melanogaster S2 cells by Michaelis-Menten method. Format: cell-based. In a few lines:
(§2)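 pfHDAC-1 cDNA with a C-terminal HPC4 epitope tag was expressed in a stable blasticidin-selected Drosophila S2 pool and purified through the tag. Activity was measured on the acetyl-lysine AMC peptide substrates Ac-Leu-Gly-Lys(Ac)-AMC and Boc-Lys(trifluoroacetyl)-AMC. kcat and apparent Km were obtained by fitting the Michaelis–Menten model to the rate data.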

Substrate in data set [3]: Cc1cc(=O)oc2cc(NC(=O)[C@H](CCCCNC(=O)C(F)(F)F)NC(=O)OC(C)(C)C)ccc12
The data set is described as §1. It is filed as cell-based. In a few lines:
as §2

For orientation: IC50 means the midpoint of a concentration-inhibition curve. Higher therefore signals weaker potency. Turning to `O=C(CCCCCC(=O)NN/C=C/c1cccc(O)c1)NO`, the IC50 was 59 nM at Histone deacetylase and 99 nM in the data set with Plasmodium falciparum. Besides, in the data set on MM1.S, the “fold change (FC)” value turned out to be 1.2. Besides, the Activity entry in data set [1] is “Non-toxic”.
The matching figures for `O=C(CCCCCC(=O)NN/C=C/c1cc2c(cc1Br)OCO2)NO`: 20 nM, 59 nM, 1 and “Non-toxic”.
The matching figures for `COc1ccc(Br)c(/C=C/NNC(=O)CCCCCC(=O)NO)c1`: 22 nM, above 500 nM, 1.1 and “Non-toxic”.
The matching figures for `O=C(CCCCCC(=O)NN/C=C/c1ccc(-n2ccnc2)cc1)NO`: 15 nM, 57 nM, 1 and “Non-toxic”.
With `O=C(CCCCCC(=O)NN/C=C/c1c(O)ccc2ccccc12)NO`, the IC50 against Histone deacetylase was found to be 41 nM; in the data set on Plasmodium falciparum, 20 nM. Further, the “fold change (FC)” value in the data set with MM1.S came out at 1. In data set [1], the Activity entry is listed as “Non-toxic”.
`O=C(CCCCCCC(=O)NN/C=C/c1cc(O)ccc1O)NO`: the results for the IC50 at Histone deacetylase and in the data set with Plasmodium falciparum were 110 nM and 142 nM, respectively. In addition, the “fold change (FC)” value in the data set with MM1.S is recorded as 1.1. Also, in data set [1], the Activity result is recorded as “Non-toxic”.
Take `CC(/C=C/C(=O)NO)=C\[C@@H](C)C(=O)c1ccc(N(C)C)cc1` [TRICHOSTATIN]: the results for the IC50 against Histone deacetylase and in the data set on Plasmodium falciparum were 0.6 nM and 16 nM, respectively.
On to `O=C(CCCCCCC(=O)NN/C=C/c1c(O)cc(O)cc1O)NO`, for which the values for the IC50 at Histone deacetylase and in the data set with Plasmodium falciparum were 43 nM and 50 nM, respectively. In addition, the “fold change (FC)” value in the data set with MM1.S came out at 1.1. For the same molecule, the Activity entry in data set [1] was “Non-toxic”.
`O=C1CCc2c(ccc3ccccc23)O1` [SPLITOMICIN]: the IC50 on Histone deacetylase and with Plasmodium falciparum was above 10000 nM throughout.
As for `COc1cc(/C=C/NNC(=O)CCCCCC(=O)NO)c(Br)cc1O`, the IC50 is 59 nM at Histone deacetylase and 47 nM with Plasmodium falciparum. Further, the “fold change (FC)” value in the data set with MM1.S was determined as 1. In addition, the Activity entry in data set [1] was “Non-toxic”.
In the data set on Plasmodium falciparum, `Cc1[nH]c2ccccc2c1CCNCc1ccc(/C=C/C(=O)NO)cc1` [PANOBINOSTAT] showed an IC50 of 21 nM.
Same read-out and setting: the same measure for `Nc1ccccc1NC(=O)c1ccc(CNC(=O)OCc2cccnc2)cc1` [ENTINOSTAT]: above 10000 nM.
For the molecule `O=C(CCCCC(=O)NN/C=C/c1cc(O)ccc1Br)NO`, the IC50 on Histone deacetylase amounted to 89 nM; in the data set on Plasmodium falciparum it was 30 nM. The “fold change (FC)” value in the data set on MM1.S was determined as 1.1. Further, the Activity result in data set [1] is “Non-toxic”.
For the molecule `CCC(=O)CCCCC[C@@H]1NC(=O)[C@H]2CCCCN2C(=O)[C@H]([C@@H](C)CC)NC(=O)[C@H](Cc2cn(OC)c3ccccc23)NC1=O` [APICIDIN], the IC50 with Plasmodium falciparum was 33 nM.
As to `O=C(CCCCC(=O)NN/C=C/c1ccc(O)cc1Br)NO`, the values for the IC50 on Histone deacetylase and in the data set with Plasmodium falciparum were 106 nM and 53 nM, respectively. The “fold change (FC)” value in the data set with MM1.S came to 1.1. Further, the Activity entry in data set [1] was “Non-toxic”.
For `O=C(CCCCCC(=O)NN/C=C/c1cccnc1Br)NO` the same measures were 36 nM, 22 nM, 0.9 and “Non-toxic”.
The matching figures for `O=C(CCCCCC(=O)NN/C=C/c1ccccc1Cl)NO`: 90 nM, 288 nM, 0.9 and “Non-toxic”.
`CN(C)c1ccc(/C=C/NNC(=O)CCCCCC(=O)NO)c(O)c1`: the IC50 came to 37 nM on Histone deacetylase and 24 nM in the data set on Plasmodium falciparum. In the data set on MM1.S, the “fold change (FC)” value was determined as 1.2. Also, the Activity entry in data set [1] is listed as “Non-toxic”.
For `COc1cc(/C=C/NNC(=O)CCCCC(=O)NO)c(Br)cc1O` the same measures were 59 nM, 498 nM, 1.2 and “Non-toxic”.
For `O=C(CCCCCC(=O)NN/C=C/c1cc(O)ccc1Br)NO` the same measures were 49 nM, 35 nM, 1 and “Non-toxic”.
For `O=C(CCCCCC(=O)NN/C=C/c1ccccc1Br)NO` the same measures were 37 nM, 15 nM, 1.1 and “Non-toxic”.

B1: Histone deacetylase (Plasmodium falciparum), Q9XYC7 (protein)
chain: T1 sequence (Q9XYC7 whole entry)
Usually Km stands for the substrate concentration at which the rate is half of its maximum. As a reminder, the kcat is the maximal rate divided by the concentration of active sites. As for B1, the values for the Km in data set [2] and in data set [3] were 30 µM and “Not Active”, respectively. The results for the kcat in data set [2] and in data set [3] were 0.19 s⁻¹ and “Not Active”, respectively.
